Measured values taken from ChEMBL document CHEMBL3853298, “Total synthesis and in vitro bioevaluation of clavaminols A, C, H & deacetyl clavaminol H as potential chemotherapeutic and antibiofilm agents” (Eur J Med Chem, 2016).
pIC50: −log10 of the molar value. Values after ≈ are worked out from the molar mass of the structure shown.

How the values were obtained:
[1] = Cytotoxicity against human SKOV3 cells assessed as cell growth inhibition by MTT assay; type: functional, cell-based; settings: SK-OV-3
[2] = Cytotoxicity against human DU145 cells assessed as cell growth inhibition by MTT assay; type: functional, cell-based; settings: DU-145
[3] = Cytotoxicity against human HeLa cells assessed as cell growth inhibition by MTT assay; type: functional, cell-based
[4] = Cytotoxicity against human MCF7 cells assessed as cell growth inhibition by MTT assay; type: functional, cell-based
Staphylococcus aureus [5] = test: Antibacterial activity against Staphylococcus aureus MTCC 96 after 24 hrs by well diffusion method; type: functional; settings: MTCC 96, 24 h
In short: (§1)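 Bacteria spread (0.1 mL suspension) on Mueller-Hinton agar; 6.0 mm wells loaded with compound over a 250 to 0.48 per-well dose range, methanol as negative control. Incubated 24 h at 37 °C. MIC taken as the lowest concentration still giving an inhibition zone. Duplicates, mean reported.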

Bacillus subtilis [6] = test: Antibacterial activity against Bacillus subtilis MTCC 121 after 24 hrs by well diffusion method; type: functional; settings: MTCC 121, 24 h; in short: as §1
Micrococcus luteus = test: Antibacterial activity against Micrococcus luteus MTCC 2470 after 24 hrs by well diffusion method; type: functional; settings: MTCC 2470, 24 h; in short: as §1
Staphylococcus aureus [7] = test: Antibacterial activity against Staphylococcus aureus MLS16 MTCC 2940 after 24 hrs by well diffusion method; type: functional; settings: MLS16 MTCC 2940, 24 h; in short: as §1
Raoultella planticola = test: Antibacterial activity against Klebsiella planticola MTCC 530 after 24 hrs by well diffusion method; type: functional; settings: MTCC 530, 24 h; in short: as §1
Escherichia coli = test: Antibacterial activity against Escherichia coli MTCC 739 after 24 hrs by well diffusion method; type: functional; settings: MTCC 739, 24 h; in short: as §1
Pseudomonas aeruginosa = test: Antibacterial activity against Pseudomonas aeruginosa MTCC 2453 after 24 hrs by well diffusion method; type: functional; settings: MTCC 2453, 24 h; in short: as §1
Candida albicans [8] = test: Antifungal activity against Candida albicans MTCC 227 after 24 hrs by well diffusion method; type: functional; settings: MTCC 227, 24 h
In short: (§2)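 Candida/Issatchenkia lawns (0.1 mL suspension) on Mueller-Hinton agar; 6.0 mm bored wells receive compound across a 250 to 0.48 per-well dose range, methanol as negative control. Plates kept 24 h at 30 °C. MIC is the lowest concentration producing a visible inhibition zone. Duplicate runs, mean values.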

Candida albicans [9] = test: Antifungal activity against Candida albicans MTCC 183 after 24 hrs by well diffusion method; type: functional; settings: MTCC 183, 24 h; in short: as §2
Candida albicans [10] = test: Antifungal activity against Candida albicans MTCC 854 after 24 hrs by well diffusion method; type: functional; settings: MTCC 854, 24 h; in short: as §2
Candida albicans [11] = test: Antifungal activity against Candida albicans MTCC 1637 after 24 hrs by well diffusion method; type: functional; settings: MTCC 1637, 24 h; in short: as §2
Candida albicans [12] = test: Antifungal activity against Candida albicans MTCC 3017 after 24 hrs by well diffusion method; type: functional; settings: MTCC 3017, 24 h; in short: as §2
Candida albicans [13] = test: Antifungal activity against Candida albicans MTCC 3018 after 24 hrs by well diffusion method; type: functional; settings: MTCC 3018, 24 h; in short: as §2
Candida albicans [14] = test: Antifungal activity against Candida albicans MTCC 3958 after 24 hrs by well diffusion method; type: functional; settings: MTCC 3958, 24 h; in short: as §2
Candida albicans [15] = test: Antifungal activity against Candida albicans MTCC 4748 after 24 hrs by well diffusion method; type: functional; settings: MTCC 4748, 24 h; in short: as §2
Candida albicans [16] = test: Antifungal activity against Candida albicans MTCC 7315 after 24 hrs by well diffusion method; type: functional; settings: MTCC 7315, 24 h; in short: as §2
[17] = Antifungal activity against Candida parapsilosis MTCC 1744 after 24 hrs by well diffusion method; type: functional; in short: as §2
[Candida] aaseri = Antifungal activity against Candida aaseri MTCC 1962 after 24 hrs by well diffusion method; type: functional; settings: Yamadazyma aaseri, MTCC 1962, 24 h; in short: as §2
[18] = Antifungal activity against Candida glabrata MTCC 3019 after 24 hrs by well diffusion method; type: functional; settings: Nakaseomyces glabratus; in short: as §2
[19] = Antifungal activity against Candida krusei MTCC 3020 after 24 hrs by well diffusion method; type: functional; settings: Pichia kudriavzevii; in short: as §2
Pichia sporocuriosa = test: Antifungal activity against Issatchenkia hanoiensis MTCC 4755 after 24 hrs by well diffusion method; type: functional; settings: MTCC 4755, 24 h; in short: as §2
Staphylococcus aureus [20] = test: Bactericidal activity against Staphylococcus aureus MTCC 96 after 24 hrs; type: functional; settings: MTCC 96, 24 h
In short: (§3)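 Broth macrodilution in Mueller Hinton broth, compound serially diluted from 150 down to 0. Overnight bacterial culture added to a final 1.5 × 10^8 CFU/mL (0.5 McFarland), 24 h at 37 °C. Suspension then subcultured onto Mueller Hinton agar for 24 h at 37 °C. MBC is the lowest concentration killing the strain. Duplicates.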

Bacillus subtilis [21] = test: Bactericidal activity against Bacillus subtilis MTCC 121 after 24 hrs; type: functional; settings: MTCC 121, 24 h; in short: as §3

CCCCCCCCC[C@H](O)[C@@H](C)N [CLAVAMINOL A]
pIC50 [1]: 4.90
pIC50 [2]: 4.97
pIC50 [3]: 4.81
pIC50 [4]: 4.74
MIC (Staphylococcus aureus [5]): 7.8 µg/mL (≈ 38.7 µM)
MIC (Bacillus subtilis [6]): 7.8 µg/mL (≈ 38.7 µM)
MIC (Micrococcus luteus): 1.9 µg/mL (≈ 9.44 µM)
MIC (Staphylococcus aureus [7]): 3.9 µg/mL (≈ 19.4 µM)
MIC (Raoultella planticola): 15.6 µg/mL (≈ 77.5 µM)
MIC (Escherichia coli): 7.8 µg/mL (≈ 38.7 µM)
MIC (Pseudomonas aeruginosa): 7.8 µg/mL (≈ 38.7 µM)
MIC (Candida albicans [8]): 31.2 µg/mL (≈ 155 µM)
MIC (Candida albicans [9]): 31.2 µg/mL (≈ 155 µM)
MIC (Candida albicans [10]): 15.6 µg/mL (≈ 77.5 µM)
MIC (Candida albicans [11]): 31.2 µg/mL (≈ 155 µM)
MIC (Candida albicans [12]): 15.6 µg/mL (≈ 77.5 µM)
MIC (Candida albicans [13]): 15.6 µg/mL (≈ 77.5 µM)
MIC (Candida albicans [14]): 31.2 µg/mL (≈ 155 µM)
MIC (Candida albicans [15]): 31.2 µg/mL (≈ 155 µM)
MIC (Candida albicans [16]): 15.6 µg/mL (≈ 77.5 µM)
MIC [17]: 31.2 µg/mL (≈ 155 µM)
MIC ([Candida] aaseri): 62.5 µg/mL (≈ 310 µM)
MIC [18]: 15.6 µg/mL (≈ 77.5 µM)
MIC [19]: 7.8 µg/mL (≈ 38.7 µM)
MIC (Pichia sporocuriosa): 31.2 µg/mL (≈ 155 µM)
MBC (Staphylococcus aureus [20]): 15.6 µg/mL (≈ 77.5 µM)
MBC (Bacillus subtilis [21]): 15.6 µg/mL (≈ 77.5 µM)
